In paper PMC8360185 (Chembiochem, 2021):

System: FKBP12-NLuc or FKBP51-NLuc
Format: cell-based, human
Details: 1 µM Elacridar, 20 nM tracer 2b or 200 nM tracer 2c
Summary of the method: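 HEK293T cells expressing C-terminal FKBP-NanoLuc fusions were resuspended in Opti-MEM at 4.6×105 (transient) or 1.81×10^6 cells/mL (stable). Tracer was added from an eightfold stock, and test compound in DMSO was 1:2 serially diluted. Plates were incubated 2 h at 37 °C, then 15 min at RT. NanoGlo substrate (1:664) and extracellular NanoLuc inhibitor (1:2000) were added, with donor read at 450 nm and acceptor at 660 nm after 3 min.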

SMILES	effect of Elacridar on NanoBRET activity
C=CC[C@@H]1/C=C(\C)C[C@H](C)C[C@H](OC)[C@H]2O[C@@](O)(C(=O)C(=O)N3CCCC[C@H]3C(=O)O[C@H](/C(C)=C/[C@@H]3CC[C@@H](O)[C@H](OC)C3)[C@H](C)[C@@H](O)CC1=O)[C@H](C)C[C@@H]2OC [FK506]	did not affect
COc1ccc(CC[C@@H](OC(=O)[C@@H]2CCCCN2C(=O)[C@H](c2cc(OC)c(OC)c(OC)c2)C2CCCCC2)c2cccc(OCCN3CCOCC3)c2)cc1OC [SAFit2]	did not affect
